Each block holds one compound with its values, some of them ahead of it.
What was measured:
A-431 = test: cells; type: functional, cell-based; conditions: Homo sapiens, A-431, 48 h
[1] = molecular target: Epidermal growth factor receptor (Homo sapiens, UniProt P00533, T790M); type: protein assay
NCI-H1975 [2] = test: cells; type: functional, cell-based; conditions: Homo sapiens, NCI-H1975, 48 h
[3] = molecular target: Epidermal growth factor receptor (Homo sapiens, UniProt P00533);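 further: inhibition of wild-type EGFR read out by HTRF, with a 5 min incubation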
hERG (KCNH2) [4] = molecular target: T1, hERG (KCNH2) (Homo sapiens, UniProt Q12809); test: Inhibition of human ERG assessed as reduction in channel currents at 1 uM
[5] = molecular target: Receptor tyrosine-protein kinase erbB-2 (Homo sapiens, UniProt P04626); test: Inhibition of wild type HER2 (unknown origin) incubated for 5 mins by HTRF assay
hERG (KCNH2) [6] = molecular target: T1, hERG (KCNH2); test: Inhibition of human ERG assessed as reduction in channel currents at 10 uM
[7] = Intrinsic clearance in human liver microsomes assessed per mg protein at 1 uM in presence of NADPH after 0.5 to 30 mins by LC/MS/MS method; type: ADME; conditions: read-out: CLH
[8] = Intrinsic clearance in mouse liver microsomes assessed per mg protein at 1 uM in presence of NADPH after 0.5 to 30 mins by LC/MS/MS method; type: ADME; conditions: read-out: CLH
[9] = Intrinsic clearance in dog liver microsomes assessed per mg protein at 1 uM in presence of NADPH after 0.5 to 30 mins by LC/MS/MS method; type: ADME, Canis lupus familiaris; conditions: read-out: CLH
[10] = Intrinsic clearance in monkey liver microsomes assessed per mg protein at 1 uM in presence of NADPH after 0.5 to 30 mins by LC/MS/MS method; type: ADME, Macaca mulatta; conditions: rhesus monkey, read-out: CLH
[11] = Intrinsic clearance in rat liver microsomes assessed per mg protein at 1 uM in presence of NADPH after 0.5 to 30 mins by LC/MS/MS method; type: ADME; conditions: read-out: CLH
Mus musculus [12] = test: AUC (0 to infinity) in BALB/c mouse at 5 mg/kg, po after 24 hrs by LC/MS/MS method; type: ADME, organism-based, Plasma; parameters: time infinity, dose 5 mg/kg, route oral; conditions: in vivo, 24 h
Mus musculus [13] = test: Apparent volume of distribution in BALB/c mouse at 5 mg/kg, po after 24 hrs by LC/MS/MS method; type: ADME, organism-based; parameters: dose 5 mg/kg, route oral; conditions: in vivo
[14] = Cmax in BALB/c mouse at 5 mg/kg, po after 24 hrs by LC/MS/MS method; type: ADME, organism-based; parameters: dose 5 mg/kg, route oral; conditions: in vivo
Mus musculus [15] = test: Apparent clearance in BALB/c mouse at 5 mg/kg, po after 24 hrs by LC/MS/MS method; type: ADME, organism-based; parameters: dose 5 mg/kg, route oral; conditions: in vivo, 24 h
[16] = Oral bioavailability in BALB/c mouse at 5 mg/kg after 24 hrs by LC/MS/MS method; type: ADME, organism-based; conditions: in vivo
hERG (KCNH2) [17] = molecular target: T1, hERG (KCNH2); test: Inhibition of human ERG assessed as reduction in channel currents at 0.1 uM
[18] = Oral bioavailability in BALB/c mouse at 10 mg/kg after 24 hrs by LC/MS/MS method; type: ADME, organism-based; conditions: in vivo
Cytochrome P450 2C9 = Cytochrome P450 2C9 (Homo sapiens, UniProt P11712); test: Inhibition of CYP2C9 in human hepatic microsomes after 20 mins by LC/MS/MS method; type: ADME, Liver
NCI-H1975 [19] = test: Antitumor activity against human NCI-H1975 cells xenografted in nude mouse assessed as reduction in tumor growth at 60 mg/kg/day, ig relative to untreated control; type: functional; conditions: route intragastric
[20] = AUC (0 to infinity) in BALB/c mouse at 10 mg/kg, po after 24 hrs by LC/MS/MS method; type: ADME, organism-based, Plasma; parameters: dose 10 mg/kg, route oral, time infinity; conditions: BALB/c, plasma
[21] = Apparent clearance in BALB/c mouse at 10 mg/kg, po after 24 hrs by LC/MS/MS method; type: ADME, organism-based; parameters: dose 10 mg/kg, route oral; conditions: BALB/c, in vivo, read-out: CL(app)
Cytochrome P450 3A4 = Cytochrome P450 3A4 (Homo sapiens, UniProt P08684); test: Inhibition of CYP3A4 in human hepatic microsomes after 20 mins by LC/MS/MS method; type: ADME, Liver
[22] = Cmax in BALB/c mouse at 10 mg/kg, po after 24 hrs by LC/MS/MS method; type: ADME, organism-based; parameters: dose 10 mg/kg, route oral; conditions: in vivo
SW-620 = test: Growth inhibition of human SW620 cells at 5 uM; type: functional; conditions: read-out: GI
NCI-H1975 [23] = test: Antitumor activity against human NCI-H1975 cells xenografted in nude mouse assessed as reduction in tumor growth at 15 mg/kg/day, ig relative to untreated control; type: functional; conditions: route intragastric
NCI-H1975 [24] = test: Antitumor activity against human NCI-H1975 cells xenografted in nude mouse assessed as reduction in tumor growth at 15 to 60 mg/kg/day, ig relative to untreated control; type: functional, organism-based
Cytochrome P450 2D6 = Cytochrome P450 2D6 (Homo sapiens, UniProt P10635); test: Inhibition of CYP2D6 in human hepatic microsomes after 20 mins by LC/MS/MS method; type: ADME, Liver
Cytochrome P450 1A2 = molecular target: T2, Cytochrome P450 1A2 (Homo sapiens, UniProt P05177); test: Inhibition of CYP1A2 in human hepatic microsomes after 20 mins by LC/MS/MS method; type: ADME, Liver
T2 sequence (P05177 whole entry): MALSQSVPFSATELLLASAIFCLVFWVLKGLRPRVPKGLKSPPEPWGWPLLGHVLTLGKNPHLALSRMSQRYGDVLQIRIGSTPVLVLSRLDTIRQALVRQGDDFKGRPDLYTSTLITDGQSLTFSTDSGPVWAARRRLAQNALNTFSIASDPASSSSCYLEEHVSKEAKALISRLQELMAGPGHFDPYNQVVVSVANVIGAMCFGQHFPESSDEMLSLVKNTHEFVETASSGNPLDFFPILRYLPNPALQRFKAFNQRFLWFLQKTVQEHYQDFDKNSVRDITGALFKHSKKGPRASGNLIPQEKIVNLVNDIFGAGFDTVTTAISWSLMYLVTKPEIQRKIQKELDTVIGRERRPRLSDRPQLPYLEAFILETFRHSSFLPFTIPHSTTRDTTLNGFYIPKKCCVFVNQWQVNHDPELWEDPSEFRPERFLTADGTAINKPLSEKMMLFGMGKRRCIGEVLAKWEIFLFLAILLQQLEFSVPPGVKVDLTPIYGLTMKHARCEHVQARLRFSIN

NCI-H1975 [25] = test: Antitumor activity against human NCI-H1975 cells xenografted in nude mouse assessed as reduction in tumor growth at 30 mg/kg/day, ig relative to untreated control; type: functional; conditions: route intragastric
Mus musculus [26] = test: Apparent volume of distribution in BALB/c mouse at 10 mg/kg, po after 24 hrs by LC/MS/MS method; type: ADME, organism-based; parameters: dose 10 mg/kg, route oral; conditions: in vivo
NCI-H1975 [27] = test: Toxicity in human NCI-H1975 cells xenografted nude mouse assessed as induction of mortality at 30 mg/kg/day, ig; type: organism-based; parameters: route intragastric; conditions: in vivo, po
Method in brief: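 H1975 NSCLC xenografts set up by subcutaneous inoculation of 3.0 × 10⁷ cells into nude mice. Dosing began at mean tumour size 50−150 mm³. Randomised mice received compound by ig gavage […] for 9 days. Vehicle control was 0.5% CMC-Na + 0.4% Tween80 at 10 mL/kg. Mortality and body weight were monitored during treatment.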

Cytochrome P450 2C19 = Cytochrome P450 2C19 (Homo sapiens, UniProt P33261); test: Inhibition of CYP2C19 in human hepatic microsomes after 20 mins by LC/MS/MS method; type: ADME, Liver
[28] = Ratio of drug level in brain to plasma in BALB/c mouse at 30 mg/kg, po after 6 hrs by LC/MS/MS method; type: ADME, organism-based; parameters: dose 30 mg/kg, route oral; conditions: read-out: BPR
Method in brief: (§1)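 BALB/c mice received a single oral dose of 30 mg/kg. Drug concentrations in lung, brain and plasma were measured at multiple time points over 6 h. Mean tissue levels are expressed as a lung/plasma/brain ratio, with plasma set to 1.0.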

[29] = Ratio of drug level in lung to plasma in BALB/c mouse at 30 mg/kg, po after 6 hrs by LC/MS/MS method; type: ADME, organism-based; parameters: dose 30 mg/kg, route oral
Method in brief: as §1

Sequence of Epidermal growth factor receptor (Homo sapiens, UniProt P00533, T790M) (P00533 25-1210 T790M limits assumed): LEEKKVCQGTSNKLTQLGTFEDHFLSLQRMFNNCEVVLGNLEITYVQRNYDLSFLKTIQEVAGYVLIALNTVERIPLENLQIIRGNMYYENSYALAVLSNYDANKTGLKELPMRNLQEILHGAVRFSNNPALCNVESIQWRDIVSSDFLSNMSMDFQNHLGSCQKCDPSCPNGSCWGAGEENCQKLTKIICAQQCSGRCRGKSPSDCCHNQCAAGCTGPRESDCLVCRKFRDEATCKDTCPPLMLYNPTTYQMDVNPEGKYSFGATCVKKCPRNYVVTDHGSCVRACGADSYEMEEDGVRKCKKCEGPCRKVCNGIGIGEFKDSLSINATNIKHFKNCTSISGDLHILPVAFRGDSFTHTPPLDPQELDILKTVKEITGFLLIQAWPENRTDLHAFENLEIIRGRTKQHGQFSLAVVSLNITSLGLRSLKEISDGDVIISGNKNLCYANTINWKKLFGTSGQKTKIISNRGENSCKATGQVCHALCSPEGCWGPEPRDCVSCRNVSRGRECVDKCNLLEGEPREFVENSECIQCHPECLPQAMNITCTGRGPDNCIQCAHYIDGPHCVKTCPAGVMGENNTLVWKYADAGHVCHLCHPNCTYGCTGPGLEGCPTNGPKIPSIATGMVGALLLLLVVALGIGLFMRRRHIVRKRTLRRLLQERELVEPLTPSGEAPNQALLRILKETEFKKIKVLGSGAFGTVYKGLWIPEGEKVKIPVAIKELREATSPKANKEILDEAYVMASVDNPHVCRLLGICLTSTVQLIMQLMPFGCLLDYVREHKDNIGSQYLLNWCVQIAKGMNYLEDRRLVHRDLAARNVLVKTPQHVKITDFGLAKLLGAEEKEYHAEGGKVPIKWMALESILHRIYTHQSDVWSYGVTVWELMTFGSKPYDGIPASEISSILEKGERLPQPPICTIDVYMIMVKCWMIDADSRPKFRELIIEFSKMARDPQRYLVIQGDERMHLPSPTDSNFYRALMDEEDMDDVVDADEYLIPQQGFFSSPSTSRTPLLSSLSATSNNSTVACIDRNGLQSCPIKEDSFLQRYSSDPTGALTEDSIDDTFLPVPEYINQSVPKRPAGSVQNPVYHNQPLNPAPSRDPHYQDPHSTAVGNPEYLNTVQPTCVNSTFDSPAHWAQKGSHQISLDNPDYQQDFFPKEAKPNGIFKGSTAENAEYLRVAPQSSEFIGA
Sequence of Epidermal growth factor receptor (Homo sapiens, UniProt P00533) (P00533 whole entry): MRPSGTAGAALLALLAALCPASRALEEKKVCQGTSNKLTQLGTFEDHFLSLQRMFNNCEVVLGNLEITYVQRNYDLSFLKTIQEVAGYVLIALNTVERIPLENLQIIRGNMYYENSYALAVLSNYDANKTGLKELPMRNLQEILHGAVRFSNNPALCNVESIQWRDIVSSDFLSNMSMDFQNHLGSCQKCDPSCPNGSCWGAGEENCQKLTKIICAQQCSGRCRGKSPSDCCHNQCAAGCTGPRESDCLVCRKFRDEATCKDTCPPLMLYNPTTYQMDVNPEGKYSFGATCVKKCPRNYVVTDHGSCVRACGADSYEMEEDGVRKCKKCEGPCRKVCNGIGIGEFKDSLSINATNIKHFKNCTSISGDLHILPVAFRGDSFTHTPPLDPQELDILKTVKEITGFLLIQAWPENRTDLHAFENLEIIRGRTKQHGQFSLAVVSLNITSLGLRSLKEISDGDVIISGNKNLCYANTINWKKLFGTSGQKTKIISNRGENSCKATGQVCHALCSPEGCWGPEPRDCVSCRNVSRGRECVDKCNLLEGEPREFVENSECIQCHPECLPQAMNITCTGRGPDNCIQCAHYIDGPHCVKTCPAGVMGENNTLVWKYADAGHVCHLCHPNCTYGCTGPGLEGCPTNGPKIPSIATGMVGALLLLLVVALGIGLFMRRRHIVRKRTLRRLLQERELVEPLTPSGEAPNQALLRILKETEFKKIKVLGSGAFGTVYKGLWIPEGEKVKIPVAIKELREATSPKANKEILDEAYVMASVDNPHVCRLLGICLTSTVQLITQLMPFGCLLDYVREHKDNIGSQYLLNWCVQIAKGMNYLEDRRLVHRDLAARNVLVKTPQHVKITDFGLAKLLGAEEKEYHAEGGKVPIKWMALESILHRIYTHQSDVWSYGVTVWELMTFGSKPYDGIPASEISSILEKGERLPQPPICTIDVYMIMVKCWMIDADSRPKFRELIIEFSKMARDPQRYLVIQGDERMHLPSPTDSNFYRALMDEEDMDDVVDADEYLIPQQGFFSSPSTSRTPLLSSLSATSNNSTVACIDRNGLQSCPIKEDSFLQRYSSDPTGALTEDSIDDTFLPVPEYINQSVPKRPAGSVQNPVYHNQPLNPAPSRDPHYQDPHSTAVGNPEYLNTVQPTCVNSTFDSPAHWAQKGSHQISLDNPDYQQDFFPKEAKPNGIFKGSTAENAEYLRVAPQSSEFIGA
T1 sequence (Q12809 whole entry): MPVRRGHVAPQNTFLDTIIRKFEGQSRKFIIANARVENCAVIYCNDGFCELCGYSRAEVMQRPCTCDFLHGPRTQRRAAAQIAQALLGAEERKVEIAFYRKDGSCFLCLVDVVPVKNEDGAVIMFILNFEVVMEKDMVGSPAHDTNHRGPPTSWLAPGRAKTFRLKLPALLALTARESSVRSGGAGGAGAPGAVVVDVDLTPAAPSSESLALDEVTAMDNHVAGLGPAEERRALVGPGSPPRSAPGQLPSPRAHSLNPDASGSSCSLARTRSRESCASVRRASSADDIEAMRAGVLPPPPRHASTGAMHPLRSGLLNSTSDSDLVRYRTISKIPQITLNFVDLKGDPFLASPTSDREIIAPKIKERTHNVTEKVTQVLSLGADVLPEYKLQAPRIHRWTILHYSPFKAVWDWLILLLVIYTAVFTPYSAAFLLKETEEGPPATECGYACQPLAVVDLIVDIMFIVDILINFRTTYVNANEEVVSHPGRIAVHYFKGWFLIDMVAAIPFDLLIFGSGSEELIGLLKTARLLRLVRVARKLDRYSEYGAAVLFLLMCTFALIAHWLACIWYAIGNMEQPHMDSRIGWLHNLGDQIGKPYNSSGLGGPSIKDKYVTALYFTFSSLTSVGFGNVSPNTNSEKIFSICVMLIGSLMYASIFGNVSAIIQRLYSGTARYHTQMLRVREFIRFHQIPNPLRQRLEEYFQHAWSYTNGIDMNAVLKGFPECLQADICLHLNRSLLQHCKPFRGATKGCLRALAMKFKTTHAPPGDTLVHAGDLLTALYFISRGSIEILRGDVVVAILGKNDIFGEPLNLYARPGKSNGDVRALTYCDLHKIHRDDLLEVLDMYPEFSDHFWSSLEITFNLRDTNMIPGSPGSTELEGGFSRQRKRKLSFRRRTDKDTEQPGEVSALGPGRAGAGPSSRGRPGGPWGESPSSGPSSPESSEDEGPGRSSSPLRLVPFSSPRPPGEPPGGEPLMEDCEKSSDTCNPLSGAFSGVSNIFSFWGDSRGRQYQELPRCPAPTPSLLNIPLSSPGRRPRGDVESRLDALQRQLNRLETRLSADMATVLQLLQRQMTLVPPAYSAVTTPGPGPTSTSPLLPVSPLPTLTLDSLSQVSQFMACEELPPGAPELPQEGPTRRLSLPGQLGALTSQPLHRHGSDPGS
Sequence of Receptor tyrosine-protein kinase erbB-2 (P04626 whole entry): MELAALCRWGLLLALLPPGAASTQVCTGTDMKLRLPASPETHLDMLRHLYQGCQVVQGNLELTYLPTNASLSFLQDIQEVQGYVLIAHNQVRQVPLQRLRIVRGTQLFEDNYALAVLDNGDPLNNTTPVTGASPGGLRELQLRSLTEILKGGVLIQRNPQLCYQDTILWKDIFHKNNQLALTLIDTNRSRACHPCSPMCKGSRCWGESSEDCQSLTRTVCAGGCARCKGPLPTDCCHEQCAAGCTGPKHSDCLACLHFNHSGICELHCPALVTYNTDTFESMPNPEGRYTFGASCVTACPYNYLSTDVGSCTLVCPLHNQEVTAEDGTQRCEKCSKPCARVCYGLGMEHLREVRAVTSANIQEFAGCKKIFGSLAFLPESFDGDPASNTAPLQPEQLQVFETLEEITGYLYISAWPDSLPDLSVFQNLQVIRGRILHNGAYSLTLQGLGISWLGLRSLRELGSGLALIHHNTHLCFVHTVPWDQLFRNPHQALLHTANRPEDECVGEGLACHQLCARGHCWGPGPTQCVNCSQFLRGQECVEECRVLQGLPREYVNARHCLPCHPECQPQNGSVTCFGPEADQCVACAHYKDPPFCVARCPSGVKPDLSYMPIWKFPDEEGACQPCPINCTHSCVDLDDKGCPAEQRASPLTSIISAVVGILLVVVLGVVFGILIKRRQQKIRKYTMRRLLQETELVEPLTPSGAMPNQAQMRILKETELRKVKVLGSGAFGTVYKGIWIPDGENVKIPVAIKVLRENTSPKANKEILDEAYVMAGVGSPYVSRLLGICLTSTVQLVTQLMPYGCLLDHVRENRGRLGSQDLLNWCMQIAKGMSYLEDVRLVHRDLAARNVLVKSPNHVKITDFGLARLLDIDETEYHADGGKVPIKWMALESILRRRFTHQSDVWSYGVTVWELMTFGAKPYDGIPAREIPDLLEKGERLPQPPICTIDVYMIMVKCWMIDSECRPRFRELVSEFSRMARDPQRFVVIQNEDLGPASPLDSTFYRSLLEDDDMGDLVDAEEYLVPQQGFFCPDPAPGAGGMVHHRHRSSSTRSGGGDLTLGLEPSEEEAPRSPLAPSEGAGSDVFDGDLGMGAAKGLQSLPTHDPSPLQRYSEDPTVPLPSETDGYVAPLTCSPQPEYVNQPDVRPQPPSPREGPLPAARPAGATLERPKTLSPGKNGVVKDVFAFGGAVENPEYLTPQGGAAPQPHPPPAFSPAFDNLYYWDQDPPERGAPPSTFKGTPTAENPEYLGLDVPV

IC50 (A-431): 1670 nM | IC50 [1]: 7.1 nM | IC50 (NCI-H1975 [2]): 2490 nM | IC50 [3]: 4.5 nM
SMILES: CCOc1cc2ncnc(Nc3ccc(Oc4ccc(C)nc4)c(Cl)c3)c2cc1NC(=O)/C(F)=C/CN(C)C

IC50 (A-431): 3060 nM | IC50 [1]: 25.8 nM | IC50 (NCI-H1975 [2]): 1530 nM | IC50 [5]: 97.1 nM
SMILES: CN(C)C/C=C(/F)C(=O)Nc1cc2c(Nc3ccc(F)c(Cl)c3)ncnc2cc1O[C@H]1CCOC1
inhibition at 1 µM (hERG (KCNH2) [4]): 6.37% | inhibition at 10 µM (hERG (KCNH2) [6]): 39.5%

microsomal CLint at 1 µM [7]: 50 µL/min/mg | microsomal CLint at 1 µM [8]: 5 µL/min/mg | microsomal CLint at 1 µM [9]: 26 µL/min/mg | microsomal CLint at 1 µM [10]: 221 µL/min/mg | microsomal CLint at 1 µM [11]: 105 µL/min/mg
SMILES: C=CC(=O)Nc1cc2c(Nc3ccc(F)c(Cl)c3)ncnc2cc1OCCCN1CCOCC1 [CANERTINIB]

IC50 (NCI-H1975 [2]): 1130 nM
SMILES: CCOc1cc2ncnc(Nc3ccc(OCc4ccccn4)c(Cl)c3)c2cc1NC(=O)/C(F)=C\CN(C)C

IC50 (A-431): 830 nM | IC50 (NCI-H1975 [2]): 1110 nM
SMILES: COc1cc2ncnc(Nc3ccc(F)c(Cl)c3)c2cc1NC(=O)/C(F)=C\CN1CCOCC1

AUC (Mus musculus [12]): 14.7 µM·min | Vz (Mus musculus [13]): 12.2 L/kg | Cmax [14]: 90 nM | IC50 (NCI-H1975 [2]): 1010 nM | CL(app) (Mus musculus [15]): 120 mL/min/kg | bioavailability [16]: 16.5%
SMILES: COc1cc2ncnc(Nc3ccc(F)c(Cl)c3)c2cc1NC(=O)/C(F)=C\CN1CCCCC1

IC50 (A-431): 5900 nM | IC50 (NCI-H1975 [2]): 2940 nM | IC50 [3]: 9.5 nM
SMILES: CCOc1cc2ncnc(Nc3ccc(Oc4ccc(C)nc4)c(Cl)c3)c2cc1NC(=O)/C(F)=C\CN(C)C

SMILES: COc1cc(N)c(Cl)cc1C(=O)NC1CCN(CCCOc2ccc(F)cc2)CC1OC (configuration not stated) [CISAPRIDE]
inhibition at 0.1 µM (hERG (KCNH2) [17]): 65.5% | inhibition at 1 µM (hERG (KCNH2) [4]): 92.4%

IC50 (A-431): 1200 nM | IC50 (NCI-H1975 [2]): 4100 nM | IC50 [3]: 5 nM
SMILES: COc1cc2ncnc(Nc3cccc(Br)c3)c2cc1NC(=O)/C(F)=C\CN(C)C

IC50 (A-431): 10900 nM | IC50 (NCI-H1975 [2]): 3010 nM
SMILES: O=C(Nc1cc2c(Nc3ccc(F)c(Cl)c3)ncnc2cc1O[C@H]1CCOC1)/C(F)=C\CN1CCOCC1

IC50 (A-431): 4020 nM | IC50 [1]: 2.1 nM | IC50 (NCI-H1975 [2]): 2060 nM | IC50 [3]: 1.56 nM
SMILES: COc1cc2ncnc(Nc3ccc(OCc4cccc(F)c4)c(Cl)c3)c2cc1NC(=O)/C(F)=C/CN(C)C

SMILES: CN(C)C/C=C(\F)C(=O)Nc1cc2c(Nc3ccc(F)c(Cl)c3)ncnc2cc1O[C@H]1CCOC1
bioavailability [18]: 84.7% | IC50 (Cytochrome P450 2C9): > 10000 nM | IC50 (A-431): 130 nM | T/C (NCI-H1975 [19]): 9.4% | AUC(0-inf) [20]: 10.4 µM·h | IC50 [1]: 5.52 nM | CL/F [21]: 30 mL/min/kg | IC50 (Cytochrome P450 3A4): > 10000 nM | microsomal CLint at 1 µM [7]: 2 µL/min/mg | Cmax [22]: 940 nM | inhibition of growth at 5 µM (SW-620): 11.5% | T/C (NCI-H1975 [23]): 42.5% | microsomal CLint at 1 µM [8]: 12 µL/min/mg | inhibition at 1 µM (hERG (KCNH2) [4]): 0% | IC50 (NCI-H1975 [2]): 1240 nM | inhibition (NCI-H1975 [24]): Dose-dependent effect | IC50 (Cytochrome P450 2D6): > 10000 nM | IC50 (Cytochrome P450 1A2): > 10000 nM | T/C (NCI-H1975 [25]): 19.5% | Vz (Mus musculus [26]): 9.69 L/kg | IC50 [5]: 149 nM | microsomal CLint at 1 µM [9]: 39 µL/min/mg | microsomal CLint at 1 µM [10]: 31 µL/min/mg | Activity (NCI-H1975 [27]): Non-toxic | inhibition at 10 µM (hERG (KCNH2) [6]): 14.8% | IC50 (Cytochrome P450 2C19): > 10000 nM | Kp at 6 h [28]: 0.79 | Kp at 6 h [29]: 25 | microsomal CLint at 1 µM [11]: 14 µL/min/mg

Reference: ChEMBL document CHEMBL3351667, “A chemical tuned strategy to develop novel irreversible EGFR-TK inhibitors with improved safety and pharmacokinetic profiles” (J Med Chem, 2014)
